Assay outcomes from PubChem.
NS3 helicase inh – HCV NS3 helicase inhibition | NS3 helicase DNA unwinding, Cy5 molecular beacon fluorescence | inhibition, % at 10.9 µM | actives 0.56% (n = 290,000) | AID 1800;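 active = inhibition above the mean of all tested compounds plus 3 SD, set per campaign, cut at about 35% in these data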
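assay system = NS3 helicase fragment of HCV | buffer or medium = MOPS pH 6.5, MgCl2, DTT, Tween20, BSA | timing = 60 min unwinding reaction at 25 °C after ATP addition | signal = Cy5 beacon fluorescence read at start and 1 h | read-out basis = % inhibition of unwinding | control set = low DMSO, high thioflavine S at 110 µM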
ZTA DNA inh – blocks Epstein-Barr virus ZTA, an EBNA-1 counter-screen. P03206. ZTA-DNA binding, fluorescence polarization. inhibition, % at 11 µM. actives 0.15% (n = 320,000); in the data active = inhibition above about 33%
MEX-5 binding – C. elegans MEX-5 TCR-2 RNA binding activity; MEX-5/FITC-TCR2 RNA binding, fluorescence polarization; hits give low values; activity score (negative = inhibition of binding), % at 10 µM; actives 0.38% (n = 300,000);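 active = inhibition past about -25% in most replicates, and total fluorescence under double the plate's negative control median, limit read from the data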
Target sequence (Q9XUB2 whole entry, looked up): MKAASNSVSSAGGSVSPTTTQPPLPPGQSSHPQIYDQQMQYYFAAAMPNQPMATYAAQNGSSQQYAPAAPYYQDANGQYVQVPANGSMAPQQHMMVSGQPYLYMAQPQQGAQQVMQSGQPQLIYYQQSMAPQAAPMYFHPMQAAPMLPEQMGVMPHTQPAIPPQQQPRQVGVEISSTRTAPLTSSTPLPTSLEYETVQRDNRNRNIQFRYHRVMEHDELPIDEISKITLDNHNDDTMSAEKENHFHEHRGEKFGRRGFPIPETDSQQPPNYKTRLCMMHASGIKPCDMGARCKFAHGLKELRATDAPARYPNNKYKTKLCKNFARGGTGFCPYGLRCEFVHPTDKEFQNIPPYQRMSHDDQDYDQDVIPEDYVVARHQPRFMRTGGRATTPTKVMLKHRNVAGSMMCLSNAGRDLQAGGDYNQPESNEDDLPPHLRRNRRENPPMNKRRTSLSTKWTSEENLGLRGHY
HCV core dimer – blocks dimerization of HCV core protein. actives 0.33% (n = 300,000). TR-FRET GST/Flag-core106 dimerization, 1536-well. inhibition, % at 5 µM. AID 1899;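 active = inhibition above the mean of all tested compounds plus 3 SD, set per screening campaign, cut at about 45% in these data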
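Test system: GST/Flag-tagged HCV core106 proteins; Medium: KF-containing HEPES buffer, pH 7.45, DTT, CHAPS, BSA; Times: compound-protein-antibody incubation 4 h at 22.5 °C; Detection: TR-FRET 671 and 617 nm emission; Benchmarks: wells lacking GST-core106 and wells with excess unlabelled core106.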
EBV gp42 block – EBV gp42 inhibition. Fluorescence polarization binding assay, mP read-out. actives 0.42% (n = 220,000). inhibition, % (tested at 21.74 µM). Q1HVG2; in the data active = inhibition above about 50%
EBNA-1 inhibitor – blocks EBNA-1 binding to DNA; EBNA-1 DNA binding, fluorescence polarization; actives 0.34% (n = 300,000); AID 1950; inhibition, % at 14.8 µM; in the data active = inhibition above about 28%
Hits are given with their value; – = inactive; · = no result shown. This is a sample that favours compounds with a hit; in the whole collection about 1.7% have one here.

SMILES	NS3 helicase inh	ZTA DNA inh	MEX-5 binding	HCV core dimer	EBV gp42 block	EBNA-1 inhibitor
CCN1CCc2nc3sc(C(=O)N4CCc5ccccc5C4)c(N)c3cc2C1	–	–	–	–	·	–
O=C(CSc1nc(-c2ccc(F)cc2)nc2c1Cc1ccccc1O2)Nc1cccc(C(=O)O)c1	–	·	–	·	71	·
CCCCC1=CC2=C(c3ccco3)C(=O)C(C)(OC(=O)c3ccc(OC)cc3)C(=O)C2=CN1c1ccc(OC)cc1 (stereo unspecified)	·	–	–	58	–	–
O=C(O)C(=O)/C(=C\c1cccc2ccccc12)c1ccc2ccccc2n1	–	–	-40	–	–	–
CCO[C@@H]1OC(C(N)=O)=C[C@H](C2CC2)[C@H]1CCCO	·	–	–	–	·	–
Cc1ccc(Sc2ccc(S(=O)(=O)Nc3ccc(CC(=O)O)cc3)cc2)cc1C	·	–	·	·	·	·
Fc1ccc2[nH]c3c(NCc4ccccc4)ncnc3c2c1	–	–	–	–	·	–
COC(=O)CN1C(=S)N(c2ccc(OC)cc2)C(=O)/C1=C/c1ccc(N2CCOCC2)cc1	–	–	–	–	75	–
COC(=O)CSc1nnc(-c2ccc(S(=O)(=O)N3CCC(C)CC3)cc2)o1	–	–	–	–	–	–
COc1cccc(CNC(=O)CCCCCn2c(=S)[nH]c3ccc(N4CCOCC4)cc3c2=O)c1	–	–	–	–	–	–
CCOc1cc(-c2ccc(N)c(OCC)c2)ccc1N	–	–	·	–	145	–
C/C=C/COC(=O)c1[nH]c2c(c1C)C(=O)CC(c1ccco1)C2 (stereo unspecified)	–	–	–	53	–	–
CCCNS(=O)(=O)c1ccc(CCC(=O)NCc2ccc3c(c2)OCO3)cc1	–	–	-36	–	–	–
Cc1ccc(NC(=O)CN2C(=O)NC(Cc3ccccc3)C2=O)c(Br)c1 (stereo unspecified)	–	–	–	–	–	–
CCCCC1=CC2=C(c3ccco3)C(=O)C(C)(OC(=O)c3ccc(OC)cc3)C(=O)C2=CN1CCN1CCOCC1 (stereo unspecified)	·	–	-38	–	–	–
Cc1nn(-c2ccc(Cl)cc2)c(Cl)c1/C=N/NC(=O)c1ccc(NS(=O)(=O)c2cccs2)cc1	·	–	–	54	·	–
Oc1cccc(/C=N/N=C/c2cccc(O)c2O)c1O	–	–	-37	–	·	–
CCc1cc(C(=O)N=Nc2c(O)[nH]c3ccc([N+](=O)[O-])cc23)c2ccccc2n1	–	–	–	58	–	–
O=C(/C=C/c1ccc(OCCCF)cc1)Nc1ccnc(-c2cccnc2)n1	–	–	-51	–	–	–
NS(=O)(=O)c1ccc(CCNC(=O)c2ccc(NC3=NC4CS(=O)(=O)CC4S3)cc2)cc1 (stereo unspecified)	–	–	–	–	·	–
Oc1ccccc1C=NC1=NN(c2cccc(C(F)(F)F)c2)CC1	–	–	–	–	113	–
NC(=S)N/N=C/c1ccc(-c2ccc([N+](=O)[O-])cc2)o1	–	–	–	50	–	–
Cc1cccc(OCCC(=O)Nc2ccc(N3CCOCC3)cc2N2CCOCC2)c1	·	–	·	·	·	·
O=C(/C=C/c1ccc(OCCCF)cc1)Nc1ccnc(-c2ccncc2)n1	–	–	–	–	–	–
COc1ccc(N2Cc3cccc(C(=O)NC(C)CCc4ccco4)c3C2=O)cc1 (stereo unspecified)	–	–	–	63	–	–
SMILES	NS3 helicase inh	ZTA DNA inh	MEX-5 binding	HCV core dimer	EBV gp42 block	EBNA-1 inhibitor
COc1ccc2cc(C(=O)N(C)CC(=O)Nc3ccccc3Br)ccc2c1	·	–	·	·	·	·
CC1Cc2ccccc2N1Cc1ccc([N+](=O)[O-])cc1 (stereo unspecified)	–	–	–	–	·	–
COCCn1c(=S)[nH]c2sc3c(c2c1=O)CCC(C)C3 (stereo unspecified)	–	–	–	–	·	–
CCOC(=O)CN1C(=O)/C(=C/c2ccccc2Br)Oc2ccccc21	–	–	–	–	·	–
CC(=O)c1ccc(C(=O)Nc2sc3c(c2C(N)=O)CCN(Cc2ccccc2)C3)cc1	–	–	-37	–	·	–
Cn1c(SCC(=O)Nc2ccc3nc(SCC(=O)N4CCCC4)sc3c2)nnc1-c1ccccc1	–	–	–	–	83	–
FC(F)(F)c1cccc(N2CCC(N=CN3CCCCCC3)=N2)c1	–	–	–	–	–	–
NC(=O)c1c(NC(=O)C2COc3ccccc3O2)sc2c1CCN(Cc1ccccc1)C2 (stereo unspecified)	–	–	-62	–	–	–
O=C(NNC(=O)c1cccc(-n2cccc2)c1)c1ccc(F)cc1	·	–	–	52	·	–
COc1cccc(C2C3CN(C)CC=C3C(C#N)=C(N)C2(C#N)C#N)c1OC (stereo unspecified)	–	–	-67	–	78	–
CCOC(=O)c1c(=O)n(O)c2ccc(OC)cc2[n+]1[O-]	–	–	–	–	69	–
Cc1cc([N+](=O)[O-])ccc1-c1ccc(/C=N/NC(=O)Cc2ccccc2)o1	–	–	–	–	89	–
COC(=O)c1ccc(C(=O)OC)c(NC(=O)COC(=O)CCOc2ccc(C)cc2)c1	·	–	–	–	·	–
COc1ccc(C2(c3ccc(OC)cc3)NC(=O)N(CC(=O)N3CCOCC3)C2=O)cc1	·	–	·	·	·	·
COc1ccc(CN2CC[C@H]3C=CC[C@@H](C(=O)Nc4ccc(Cl)c(C(F)(F)F)c4)[C@H]3C2=O)cc1OC	·	–	–	–	·	–
CCOC(=O)c1c(-c2ccc(C)o2)csc1NC(=O)COC(=O)c1ccc(NC(N)=O)cc1	–	–	–	49	–	–
CS(=O)(=O)c1ccccc1-c1nnc(NC(=O)c2cccc(N3C(=O)CCC3=O)c2)o1	·	–	–	–	·	–
COC(=O)c1ccccc1NCc1cc(=O)oc2cc(O)c(O)cc12	–	–	-28	–	·	–
Cc1ccc(C(=O)N/N=C/c2ccc3c(c2)OCO3)o1	–	–	–	–	–	–
OCCNCc1c(OCc2ccc(Cl)cc2)ccc2ccccc12	–	–	–	–	·	–
CC(C)N1CCN(S(=O)(=O)c2ccc3ccccc3c2)CC1	–	133	–	–	·	153
Cc1c(C(=O)OC2CCCC2)[nH]c2c1C(=O)CC(c1ccco1)C2 (stereo unspecified)	–	–	–	–	–	–
CC(C)N1CCc2c(sc(NC(=O)c3ccc4ccccc4c3)c2C(N)=O)C1	–	–	-37	–	·	–
Cc1ccc(S(=O)(=O)N(C)C)cc1NC(=O)COC(=O)CCC(=O)c1cccs1	–	–	–	–	–	–
CCN(CC)c1ccc(N=Nc2ncn[nH]2)cc1	–	–	-52	–	–	–
CN1CC=C2C(C#N)=C(N)C(C#N)(C#N)[C@H](c3cccs3)[C@H]2C1	–	–	-68	–	–	–
Cc1ccc(C(c2c(C)[nH][nH]c2=O)c2c(C)[nH][nH]c2=O)cc1[N+](=O)[O-]	–	–	–	–	–	–
